Active and inactive are the calls of the source.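 How the source made its calls, unless noted: active means duplicate-averaged activation above buffer control mean plus 5 SD of those controls; inactive means the rest.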

Assay [1] in a line: nonspecific flux increase, KCNQ1-free cells – parental CHO cells, counter-screen for KCNQ1 potentiator project (AID 493006).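 On activation: fluorescence ratio of max minus min over baseline after K+ and Tl+ depolarization.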 The settings on record: parental CHO-K1 cells, FluxOR thallium flux, at 10 µM; stronger effect = higher value. The method in brief: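 Material: untransfected host CHO-K1 cells with FluxOR thallium dye. Timing: overnight 37 °C plating, 90 min RT dye, 20 min compound. Detection: kinetic FluxOR fluorescence, 10 s baseline, 110 s after stimulus. Read-out basis: max-minus-min fluorescence over baseline, percent of buffer-to-R-L3 span. Replicates: duplicate wells per compound, percent values averaged.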
On the technique in general: Counterscreens check selectivity or assay interference.

Assay [2] addresses Potassium voltage-gated channel subfamily KQT member 1 (Homo sapiens) (UniProt P51787). Description: enhancement of KCNQ1 channel thallium flux – FluxOR thallium flux, CHO cells, duplicates, confirmation (AID 493007;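 active means potentiation averaged over duplicate wells exceeding buffer-only control mean by more than 3 SD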;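 on outcome: cells depolarized by a potassium plus thallium sulfate stimulus after compound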). The settings on record: KCNQ1 cell line, FluxOR thallium flux fluorescence, at 10 µM; stronger effect = higher value, % of reference activator effect, buffer zero. In a few lines: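 Test system – KCNQ1-expressing CHO cell line · Incubation – FluxOR dye loading 90 min, compound exposure 20 min, room temperature · Detection – FluxOR Tl+ flux fluorescence, 10 s baseline plus 110 s recording · Controls – buffer-only wells as 0% and R-L3 activator as 100%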

In assay [3] the target is Potassium voltage-gated channel subfamily KQT member 2 (Rattus norvegicus) (UniProt O88943). Put plainly: KCNQ2 thallium flux enhancement – KCNQ2-CHO-K1 cells, selectivity assay for KCNQ1 potentiator project (AID 493009;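 active means mean duplicate potentiation above the buffer control mean plus 5 SD of buffer wells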;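 further: assay conditions were tuned for KCNQ1 rather than KCNQ2 modulators; signal is max minus min fluorescence divided by baseline after thallium stimulus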). Conditions: FluxOR thallium flux fluorescence, at 10 µM; stronger effect = higher value, scaled: buffer 0, activator control 100.
Chain of Potassium voltage-gated channel subfamily KQT member 2 (Rattus norvegicus) (O88943 whole entry, looked up): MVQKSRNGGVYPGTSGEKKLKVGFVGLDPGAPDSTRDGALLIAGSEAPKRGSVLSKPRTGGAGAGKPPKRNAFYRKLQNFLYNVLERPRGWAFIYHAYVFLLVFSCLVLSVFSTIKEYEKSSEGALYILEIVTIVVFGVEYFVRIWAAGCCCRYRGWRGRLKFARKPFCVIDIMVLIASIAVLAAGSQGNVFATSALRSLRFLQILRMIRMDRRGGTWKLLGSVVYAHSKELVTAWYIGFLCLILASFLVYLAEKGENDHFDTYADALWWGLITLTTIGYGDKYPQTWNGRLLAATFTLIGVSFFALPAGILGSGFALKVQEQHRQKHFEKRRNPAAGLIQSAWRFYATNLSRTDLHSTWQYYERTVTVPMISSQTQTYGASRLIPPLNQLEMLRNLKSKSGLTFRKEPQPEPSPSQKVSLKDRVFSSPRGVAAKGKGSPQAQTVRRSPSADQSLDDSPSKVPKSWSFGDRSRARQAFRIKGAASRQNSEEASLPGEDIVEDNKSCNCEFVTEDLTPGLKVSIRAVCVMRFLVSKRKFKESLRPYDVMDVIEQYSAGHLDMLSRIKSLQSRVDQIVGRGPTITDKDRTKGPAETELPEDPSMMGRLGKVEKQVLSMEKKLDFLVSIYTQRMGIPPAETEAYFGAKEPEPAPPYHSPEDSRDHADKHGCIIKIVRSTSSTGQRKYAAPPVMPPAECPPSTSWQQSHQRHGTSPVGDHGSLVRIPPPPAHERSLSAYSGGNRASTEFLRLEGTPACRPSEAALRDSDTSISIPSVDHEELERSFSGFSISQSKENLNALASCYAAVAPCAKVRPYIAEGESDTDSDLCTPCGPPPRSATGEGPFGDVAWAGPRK
Assay [4] has as its target Potassium voltage-gated channel subfamily KQT member 1 (Homo sapiens) (UniProt P51787). Put plainly: KCNQ1 activators by electrophysiology – IonWorks patch clamp, KCNQ1-CHO cells, orthogonal assay for KCNQ1 potentiator project, confirmation (AID 493184;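 active means current rise at least 3 SD above the untreated control mean in each of two repeat wells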). The settings on record: automated patch clamp current, at 10 µM; stronger effect = higher value. In a few lines:
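Read-out: Percent current increase versus pre-compound level | Assay system: CHO cells carrying KCNQ1 | Measured by: Automated perforated-patch electrophysiology | Medium: External bath solution at pH 7.4 | Dosing: One dose, 10 µM final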
For orientation: Patch clamp records ionic current or voltage across a cell membrane.

Chain of Potassium voltage-gated channel subfamily KQT member 1 (Homo sapiens) (P51787 whole entry, looked up): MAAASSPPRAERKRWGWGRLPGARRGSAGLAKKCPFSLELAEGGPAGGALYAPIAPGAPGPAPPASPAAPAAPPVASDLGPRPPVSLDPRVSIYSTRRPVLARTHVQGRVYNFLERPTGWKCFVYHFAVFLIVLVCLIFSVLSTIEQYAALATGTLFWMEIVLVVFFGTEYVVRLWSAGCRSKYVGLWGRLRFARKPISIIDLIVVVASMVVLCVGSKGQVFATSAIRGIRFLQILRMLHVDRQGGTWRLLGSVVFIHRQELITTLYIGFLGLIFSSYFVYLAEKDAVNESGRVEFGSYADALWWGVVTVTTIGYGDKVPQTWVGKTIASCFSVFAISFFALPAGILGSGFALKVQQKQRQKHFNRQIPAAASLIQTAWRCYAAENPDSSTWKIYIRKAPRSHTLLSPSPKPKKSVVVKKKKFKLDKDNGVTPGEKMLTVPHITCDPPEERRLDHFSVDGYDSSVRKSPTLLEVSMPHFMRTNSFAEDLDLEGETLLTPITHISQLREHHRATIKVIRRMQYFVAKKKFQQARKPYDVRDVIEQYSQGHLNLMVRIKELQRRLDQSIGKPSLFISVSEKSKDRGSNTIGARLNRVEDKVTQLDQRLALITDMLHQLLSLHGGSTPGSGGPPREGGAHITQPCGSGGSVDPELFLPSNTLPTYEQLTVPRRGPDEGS

`CNC(=S)N/N=C/c1cc(Br)cc(Br)c1O`: the activation in assay [1] is 168% (active). For the same molecule, the outcome in assay [2], in assay [3] and in assay [4] was inactive.

Consider `Cc1cc(S(=O)(=O)N2CCOCC2)ccc1OCC(=O)Nc1ccc(Br)cc1F`, for which the outcome in assay [1], in assay [2], in assay [3] and in assay [4] was inactive.

Turning to `CCOC(=O)c1sc2nc(C)[nH]c(=S)c2c1C`, in assay [1], the activation was 198% (active). In addition, the potentiation is 52% (active) in assay [2] and 214% (active) in assay [3]. In assay [4], the outcome was inactive.

Consider `O=C(NC(=S)N(Cc1ccccc1)Cc1ccccc1)c1ccccc1F`, for which the activation in assay [1] was 225% (active). Besides, the potentiation in assay [2] is 208% (active); in assay [3], 338% (active). Further, the result in assay [4] was inactive.

Turning to `CCOc1cc(CNCCCN2CCOCC2)ccc1OCC(=O)NC(C)(C)C`, the result in assay [1], in assay [2], in assay [3] and in assay [4] was inactive.

With `Cc1cc(/C=C2\SC(=Nc3ccc(F)cc3)NC2=O)c(C)n1-c1ccc(S(N)(=O)=O)cc1`, the result in assay [1], in assay [2], in assay [3] and in assay [4] was inactive.

On to `Cc1ccc(Cl)cc1N1CCN(C(=O)c2ccc(CN3CCOCC3)cc2)CC1`, for which the result in assay [1], in assay [2], in assay [3] and in assay [4] was inactive.

For the molecule `Cc1cc(=O)oc2cc(OCC3CC(c4ccccc4Cl)=NO3)ccc12` (stereo not given), the activation in assay [1] is 156% (active). Moreover, the potentiation in assay [2] is 30.5% (active). Moreover, the outcome in assay [3] and in assay [4] was inactive.

In the case of `Cc1ccc(OCC(=O)NC(=S)Nc2ccc(Br)cn2)cc1`, the result in assay [1], in assay [3] and in assay [4] was inactive. Also, in assay [2], the potentiation is 19.5% (active).

Regarding `O=S(=O)(Nc1ccccc1Cl)c1ccc(NS(=O)(=O)c2cccs2)cc1`, the result in assay [1], in assay [3] and in assay [4] was inactive. Also, the potentiation in assay [2] was 26.5% (active).

For the molecule `Cc1cc(C)c(NC(=O)CN2C(=O)NC3(CCCc4ccccc43)C2=O)c(Cl)c1` (stereo not given), the outcome in assay [1], in assay [2], in assay [3] and in assay [4] was inactive.

As to `NNC(=O)c1sccc1OCc1ccc(Cl)cc1Cl`, the result in assay [1], in assay [2], in assay [3] and in assay [4] was inactive.

As to `Cc1cc(/C=N/NC(=O)c2cccs2)c(C)n1-c1ccccc1`, the outcome in assay [1], in assay [2], in assay [3] and in assay [4] was inactive.

On to `CCCCN(CCCC)C(=S)NC(=O)c1ccccc1Cl`, for which, in assay [1], the activation is 556% (active). Further, the figures for the potentiation in assay [2] and in assay [3] were 238% (active) and 542% (active), respectively. Further, in assay [4], the result was inactive.

With `Cc1nn2c(c1-c1ccccc1)NC1=C(C(=O)CCC1)C2c1ccccc1` (stereo not given), the outcome in assay [1], in assay [2], in assay [3] and in assay [4] was inactive.

Turning to `Cc1nc(-c2nc(-c3c(C(=O)NNC(=O)c4ccc(Cl)cc4)noc3C)cs2)cs1`, in assay [1], the activation was 140% (active). Moreover, the potentiation is 54.5% (active) in assay [2] and 184% (active) in assay [3]. In assay [4], the result was inactive.

For the molecule `COc1ccccc1C(=O)NNC(=O)C(=O)Nc1cccc(Cl)c1C`, the activation in assay [1] is 612% (active). Besides, the potentiation is 206% (active) in assay [2] and 580% (active) in assay [3]. In assay [4], the result was inactive.

On to `c1csc(-c2csc3ncnc(NCCCN4CCOCC4)c23)c1`, for which the outcome in assay [1], in assay [2], in assay [3] and in assay [4] was inactive.

As to `C=CCN(CC=C)C(=S)NC(=O)c1ccc([N+](=O)[O-])cc1`, the activation in assay [1] is 366% (active). Moreover, the potentiation in assay [2] is 137% (active); in assay [3] it was 359% (active). Moreover, the result in assay [4] was inactive.

Turning to `COc1ccccc1OCCSc1nc2ccccc2n1CCC(=O)O`, the outcome in assay [1], in assay [2], in assay [3] and in assay [4] was inactive.

In the case of `O=C(NCc1ccccc1)C(=O)NCC1CCCN1S(=O)(=O)c1cccs1` (stereo not given), the result in assay [1], in assay [2], in assay [3] and in assay [4] was inactive.

For the molecule `COc1cc(C(=O)NNC(=O)C2CC2)cc(OC)c1OC`, the result in assay [1], in assay [2], in assay [3] and in assay [4] was inactive.

In the case of `N#C/C=C1/NC(=O)c2ccccc2S1`, the activation in assay [1] is 138% (active). The potentiation was 22.5% (active) in assay [2] and 166% (active) in assay [3]. In addition, the result in assay [4] was inactive.

With `COC(=O)c1c(NC(=O)CC2SC(N)=NC2=O)sc2c1CCC(C)C2` (stereo not given), the outcome in assay [1], in assay [2], in assay [3] and in assay [4] was inactive.

As for `Cc1cc(C(=O)N/N=C/C=C/c2ccc3c(c2)OCO3)n[nH]1`, the result in assay [1], in assay [2], in assay [3] and in assay [4] was inactive.

`CN1C(=O)/C(=N\OC(=O)c2cccc3ccccc23)c2ccccc21`: the outcome in assay [1], in assay [2], in assay [3] and in assay [4] was inactive.

As to `COCCCn1c(=S)[nH]c2sc3c(c2c1=O)CCCS3`, the activation in assay [1] is 147% (active). Also, the potentiation in assay [2] was 30.5% (active). Besides, the outcome in assay [3] and in assay [4] was inactive.

Regarding `Cc1cccc(NC(=O)CSc2ccc3nnc(-c4cccnc4)n3n2)c1`, the result in assay [1], in assay [2], in assay [3] and in assay [4] was inactive.

In the case of `S=c1nc(-c2ccccc2)[nH]c2ccc(Br)cc12`, in assay [1], the activation was 578% (active). Besides, the values for the potentiation in assay [2] and in assay [3] were 294% (active) and 602% (active), respectively. The outcome in assay [4] was inactive.

Take `COC(=O)c1ccc(CSc2ncnc3c2sc2nc(N4CCOCC4)c4c(c23)CCCC4)o1`: the outcome in assay [1], in assay [2], in assay [3] and in assay [4] was inactive.
